For data set [1], the species on record is Homo sapiens. Description: Effective dose required to inhibit 70% of HIV-1 Ba-L-infected MDM''s at 0.01 uM. Type of data set: functional.
The species named for data set [2] is Homo sapiens. Description: Effective dose required to inhibit 50% of HIV-1 Ba-L-infected MDM''s at 0.001 uM. Type of data set: functional.
Data set [3] is described as follows: Percent increase in intracellular GSH level at 100 uM in 24 hr treated human macrophage-derived monocytes (MDMs). Format: functional. A digest of the protocol:
(§1)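 Human MDMs from healthy-donor PBMCs (Ficoll-Hypaque gradient; monocytes split from PBLs by countercurrent centrifugal elutriation; 7 days differentiation). Cultured in DMEM Glutamax with 10% heat-inactivated FCS plus penicillin/streptomycin/neomycin. Treated 24 h, then lysed; GSH measured by Griffith's method and normalised to protein (Bradford). Run in triplicate across five independent experiments (n=15).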

The nature of data set [4]: Percent increase in intracellular GSH level at 10 uM in 24 hr treated human macrophage-derived monocytes (MDMs). Format: functional. Put shortly:
as §1

The subject of another data set is Mus musculus. Description: Tested for intraperitoneal lethal dose in OF1 mice after 30 days. Format: functional. The settings on record: ip, 720 h. A digest of the protocol:
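Mice (OF1) dosed intraperitoneally and followed for 30 days. LD50 derived by Probit analysis, with the dose range set in a preliminary study.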

Data set [5] in a line: Tested for cytotoxic concentration in human macrophage-derived monocytes (MDMs) at 24 hr treatment. Format: cell-based. A digest of the protocol:
(§2)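 Human MDMs from donor PBMCs (elutriated monocytes, 7 days differentiation) exposed to the compound for 24 h or 12 days. Cytotoxicity read by neutral-red uptake; CC50 taken as the mean of three independent experiments, each in triplicate.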

Data set [6] in a line: Tested for cytotoxic concentration in human macrophage-derived monocytes (MDMs) after 12 days. Type of data set: cell-based. A digest of the protocol:
as §2

Data set [7] in a line: Percent increase in intracellular GSH level at 1000 uM in 24 hr treated human macrophage-derived monocytes (MDMs). Format: functional. Put shortly:
as §1

Data set [8] can be described thus: Percent increase in intracellular GSH level at 250 uM in 24 hr treated human macrophage-derived monocytes (MDMs). Format: functional. Put shortly:
as §1

The species entered for data set [9] is Homo sapiens. Description: Effective dose required to inhibit 90% of HIV-1 Ba-L-infected MDM''s at 0.001 uM. Format: functional.
For data set [10], the species on record is Homo sapiens. Description: Effective dose required to inhibit 90% of HIV-1 Ba-L-infected MDM''s at 0.01 uM. Type of data set: functional.
Data set [11] is filed under the species Homo sapiens. Description: Effective dose required to inhibit 50% of HIV-1 Ba-L-infected MDM''s at 0.01 uM. Type of data set: functional.
Data set [12] can be described thus: Effect on intracellular GSH content at 250 uM in human macrophage-derived monocytes (MDMs). Type of data set: functional. A digest of the protocol: as §1
Data set [13] is filed under the species Homo sapiens. Description: Effective dose required to inhibit 70% of HIV-1 Ba-L-infected MDM''s at 0.001 uM. Format: functional.

One may read the LD50 as the dose at which mortality reaches 50%. By CC50 is commonly meant the concentration that lowers cell viability or growth by half. High values mean better tolerance by the cells, low ones harm at low concentration. For the molecule `CC(=O)N[C@@H](CS)C(=O)NCCSC(C)=O`, the ED70 in the data set filed under Homo sapiens [1] came to 90 µM; in the data set listed under Homo sapiens [13], 15 µM. For the same molecule, the ED50 came to 3 µM in the data set filed under Homo sapiens [2] and 50 µM in the data set listed under Homo sapiens [11]. For the same molecule, the GSH was 75% in data set [3]; 0% in data set [4]; 140% in data set [7]; 165% in [8]; 480% in data set [12]. Also, the LD50 in the data set on Mus musculus was 700 mg/kg. The molecule also registered a CC50 at 24 h in data set [5] above 5 mM. In [6], this molecule showed a cytotoxic concentration (CC50) at 288 h of 635 µM. Besides, the ED90 in the data set filed under Homo sapiens [9] is 75 µM; in the data set listed under Homo sapiens [10], 190 µM.
For `CC(=O)N[C@@H](CS)C(=O)O` [ACETYLCYSTEINE], the GSH in [12] was 200%.
In data set [12], `CC(=O)N[C@@H](CS)C(=O)O.NCCS` registered a GSH of 190%.
Same read-out and setting: as for `NCCS` [CYSTEAMINE], the figure is 200%.
